ALR inh = inhibitors of human ALR sulfhydryl oxidase, primary screen, biochemical, H2O2 detection, HRP-luminol luminescence, single point; AID 485317, 2010; inhibition, % (concentration not given with the values); 290,000 tested, 3.8% active; purified ALR, DTT oxidation;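 active = mean replicate inhibition above about 79%, with every replicate also reaching it, limit read from the data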
Target sequence (P55789 whole entry, looked up): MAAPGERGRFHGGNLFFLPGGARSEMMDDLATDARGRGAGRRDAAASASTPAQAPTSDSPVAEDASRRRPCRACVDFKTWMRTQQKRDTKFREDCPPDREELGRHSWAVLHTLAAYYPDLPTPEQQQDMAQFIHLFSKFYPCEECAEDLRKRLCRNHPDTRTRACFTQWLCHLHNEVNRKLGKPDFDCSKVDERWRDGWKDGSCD
UCH37 DUB inh = inhibitors of human UCH37 deubiquitinase, primary screen, biochemical, Ub-AMC cleavage, fluorescence; Ubiquitin carboxyl-terminal hydrolase isozyme L5 (Homo sapiens), Q9Y5K5; purified proteasome/UCH37; inhibition, % (concentration not given with the values); 330,000 tested, 0.33% active; AID 588478, 2011;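 active = mean inhibition over replicate wells above about 20%, limit read from the data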;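 also: 0% = compound-free wells with enzyme and 100% = wells lacking proteasome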
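Test system – human UCH37 enzyme supplied as purified proteasome complex · Incubation – 30 min preincubation with enzyme, 25 min cleavage at room temperature · Detection – AMC fluorescence from Ub-AMC cleavage, excitation 355 nm, emission 460 nm · Benchmarks – no-proteasome wells (full inhibition) and compound-free wells (no inhibition)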
Rtt109 Vps75 = inhibitors of C. albicans Rtt109/Vps75 HAT, primary screen, biochemical, ThioGlo CoA-SH fluorescence, plate reader. AID 540336, 2011. 330,000 tested, 0.16% active. purified Rtt109/Vps75, 4 h. inhibition, % at 34.9 µM. Histone acetyltransferase RTT109 (Candida albicans (strain SC5314 / ATCC MYA-2876)), …;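 active = inhibition of at least 50% in every replicate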
Target sequence (Q5AAJ8 whole entry, looked up): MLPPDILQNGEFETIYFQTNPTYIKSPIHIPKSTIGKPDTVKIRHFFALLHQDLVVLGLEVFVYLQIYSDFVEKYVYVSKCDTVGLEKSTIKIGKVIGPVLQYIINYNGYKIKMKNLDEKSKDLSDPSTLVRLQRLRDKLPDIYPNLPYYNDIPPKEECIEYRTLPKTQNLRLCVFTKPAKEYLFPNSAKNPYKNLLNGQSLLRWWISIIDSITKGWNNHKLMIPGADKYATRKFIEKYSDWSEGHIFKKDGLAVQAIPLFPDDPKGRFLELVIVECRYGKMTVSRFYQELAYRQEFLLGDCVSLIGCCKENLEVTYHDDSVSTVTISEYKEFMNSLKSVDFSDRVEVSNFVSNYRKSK
HDAC3 inhib = HDAC3 deacetylase inhibitors, primary screen, biochemical, fluorescence, cell-free homogeneous. inhibition, % at 8.3 µM. recombinant HDAC3, fluorogenic peptide/trypsin coupled. 320,000 tested, 0.15% active. Histone deacetylase 3 (Homo sapiens), O15379; in the data active = inhibition above about 26%, passing the limit was not always enough
FAS TE block = FAS thioesterase domain inhibitors, primary screen, biochemical, fluorescence intensity, uHTS. Fatty acid synthase (Homo sapiens), P49327. recombinant FAS-TE, OMFH fluorogenic substrate, fluorescence endpoint. inhibition, % at 15 µM. 360,000 tested, 0.67% active. AID 602261, 2012;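 active = compounds whose normalised, plate-corrected inhibition of enzyme fluorescence in the single-dose primary screen is 50% or more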;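 also: 0% = DMSO with enzyme and 100% = substrate without enzyme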
M18AAP inhibitor = PfM18AAP inhibitors, malaria aminopeptidase, primary screen, biochemical, QFRET, recombinant enzyme; AID 1822, 2009; H-Glu-NHMec fluorogenic cleavage; 290,000 tested, 1.2% active; inhibition, % at 7.35 µM; M18 aspartyl aminopeptidase (Plasmodium falciparum 3D7);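 active = inhibition above the campaign mean inhibition over all tested compounds plus 3 SD, cut at about 28% in these data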;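 also: 0% = plate median of test compound wells and 100% = 2 mM ZnCl2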
FAS-TE inh conf = FAS thioesterase domain inhibitors, confirmation, biochemical, fluorescence intensity, single concentration; shares compounds with FAS TE block; recombinant FAS-TE, OMFH fluorogenic substrate; inhibition, % at 15 µM; 2,300 tested, 45% active; AID 624325, 2012;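 active = compounds inhibiting the enzyme by at least 50% at 15 µM in any one of the replicates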;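 also: 0% = enzyme with DMSO only and 100% = wells lacking enzyme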
Starred values were filed as active, the others as inactive; ? = inconclusive; . = no result given. Hits are enriched below; roughly 4.6% of the tested compounds scored in any of these assays.

SMILES | ALR inh | UCH37 DUB inh | Rtt109 Vps75 | HDAC3 inhib | FAS TE block | M18AAP inhibitor | FAS-TE inh conf
CC(=O)n1cc(Nc2ccc([N+](=O)[O-])cc2)c2ccccc21 | 4.2 | . | -18.9 | 0.9 | 6.6 | -2.5 | .
Nc1cc(-c2ccc(OC(F)(F)F)cc2)nn1-c1ccc(Cl)c(Cl)c1 | -4.6 | 4.0 | . | 4.7 | 58.2* | -11.7 | 25.0
C[C@]12C(=O)N(c3ccc(F)cc3)C(=O)N1[C@H]1c3ccccc3OC[C@@H]1[C@H]2c1ccccc1 | -3.7 | 2.5 | 5.3 | 2.2 | 89.3* | . | 29.6
Cc1ccc2c(n1)CC(C)(C)CC2=NO | . | -1.6 | . | . | . | . | .
COc1ccc(C=NNC(=O)OC(C)(C)C)cc1OC | . | 5.4 | . | . | . | . | .
COc1ccc(C=NNC(=O)c2nnn(-c3nonc3N)c2-c2cccc(OC)c2)cc1 | . | -6.6 | . | . | . | . | .
CN(C(=S)Nc1ccc(Oc2ccccc2)cc1)c1ccc(O)cc1 | 7.2 | 5.8 | 0.6 | 9.1 | 26.9 | 9.4 | .
O=S(=O)(Nc1cccc(-c2ccc(N3CCCCCC3)nn2)c1)c1ccccc1F | -5.5 | 1.4 | 5.2 | -11.9 | 55.5* | 9.2 | 62.1*
CC1CCc2c(sc3nc(CN4CCN(S(=O)(=O)c5ccccc5[N+](=O)[O-])CC4)[nH]c(=O)c23)C1 (stereo unspecified) | -1.7 | 4.5 | -0.9 | 0.2 | 90.6* | -3.5 | 50.3*
CCOc1ccc(N(CC(=O)N/N=C/c2ccccn2)S(=O)(=O)c2ccc(Cl)cc2)cc1 | -8.6 | . | -6.4 | 15.8 | 61.0* | 5.4 | 66.4*
O=C(NN=Cc1ccc(OCC(=O)N2CCOCC2)cc1)c1ccccc1Cl | . | 5.7 | . | . | . | . | .
Oc1c(Cl)cc(Cl)cc1C=Nc1nccs1 | . | -0.2 | . | . | . | . | .
COc1ccc(CNc2ncc(-c3ccccc3)n2C)cc1 | 41.5 | 0.7 | 12.0 | -3.6 | -5.0 | 3.5 | .
C[C@@]12C(=O)N(c3ccc(Br)cc3)C(=O)N1[C@@H]1c3ccccc3OC[C@@H]1[C@H]2c1ccccc1 | -1.6 | -5.9 | -7.9 | 0.0 | 60.8* | . | 24.3
CCC(Sc1nc(-c2cccc(OC)c2)c(C#N)c(=O)[nH]1)C(=O)Nc1nnc(C(C)C)s1 (stereo unspecified) | 12.8 | 4.8 | 5.0 | 1.9 | 2.8 | -7.5 | .
O=C1OCCN1C(=O)[C@H]1[C@H](c2ccc(F)cc2)C(c2ccc(F)cc2)=NN1c1ccccc1 | 2.5 | -5.9 | -6.5 | -2.5 | 73.6* | 2.1 | 4.0
COC(=O)c1ccc(C2c3c(oc4ccc(Cl)cc4c3=O)C(=O)N2CCN2CCOCC2)cc1 (stereo unspecified) | 0.1 | 4.5 | 6.1 | 2.4 | 54.2* | -12.1 | 61.5*
CCOC(=O)/C(C#N)=C/c1c(N2CCN(Cc3ccc4c(c3)OCO4)CC2)nc2c(C)cccn2c1=O | -33.3 | 3.4 | 1.8 | 11.7 | 50.8* | 2.0 | -0.1
COCCOc1ccc(C(F)(F)F)cc1NC(=O)Cc1ccc(S(=O)(=O)N2CCOCC2)s1 | -3.2 | 2.4 | -1.8 | 1.2 | 65.4* | . | 68.8*
CC(/C=C/c1ccccc1)=NNC(N)=S | . | 11.6 | . | . | . | . | .
Cn1c(SCc2cccc(Cl)c2)nc(C(F)(F)F)cc1=O | -28.1 | -1.3 | -6.2 | 1.4 | 63.4* | -7.2 | 61.6*
COC(=O)C1=C(C(=O)OC)[C@]2([C@H]3CCCCN[C@@H](Cc4ccccc4)C(=O)N3Cc3ccccc3)C=C[C@H]1O2 | -3.7 | -0.5 | -6.4 | 11.0 | 75.0* | . | 11.2
CCOC(=O)[C@H]1[C@H]2COc3ccc(C)cc3[C@@H]2N2C(=O)c3cc(Br)ccc3NC(=O)[C@@]12C | 1.0 | 1.8 | 8.4 | 11.4 | 57.2* | . | 25.9
Cc1cccn2c(=O)c(/C=C(\C#N)C(N)=O)c(N3CCN(Cc4ccc5c(c4)OCO5)CC3)nc12 | . | . | 9.3 | -6.4 | 55.8* | -2.3 | 68.7*
Cc1ccc(-c2nnc(SCC(=O)N3CCN(c4ccccc4)CC3)o2)cc1 | -7.8 | 1.3 | -5.1 | -1.3 | -9.6 | -10.9 | .
SMILES | ALR inh | UCH37 DUB inh | Rtt109 Vps75 | HDAC3 inhib | FAS TE block | M18AAP inhibitor | FAS-TE inh conf
COc1ccc(C(=O)N/C(=C\c2cn(S(=O)(=O)N(C)C)c3ccccc23)C(=O)NCCCN2CCOCC2)cc1 | 0.4 | 2.3 | 1.3 | ? | 57.3* | 0.5 | 74.5*
O=C(CNC(=O)c1ccccc1F)NN=Cc1cc(Br)ccc1OCc1ccccc1 | . | 6.1 | . | . | . | . | .
C[C@@]12C(=O)N(c3ccc(Cl)cc3)C(=O)N1[C@@H]1c3ccccc3OC[C@@H]1[C@H]2c1ccccc1 | -1.5 | 3.3 | 6.5 | 13.9 | 32.3 | . | .
Cc1cccc(C=NNC(=O)CNc2cccc3ccccc23)n1 | . | -10.4 | . | . | . | . | .
COC(=O)c1c(NC(=O)Cn2cc([N+](=O)[O-])cn2)sc2c1CCC2 | 69.8 | 1.1 | -3.8 | 0.1 | 51.3* | 3.4 | 11.9
C=C(C)C1CC=C(C)C(=NNC(=O)CNc2ccc(OCC)cc2)C1 (stereo unspecified) | . | 1.6 | . | . | . | . | .
O=C(COC(=O)c1ccc([N+](=O)[O-])s1)c1ccc[nH]1 | -21.4 | . | 5.5 | -1.2 | -0.2 | . | .
COc1ccccc1CNC(=O)c1cc(S(=O)(=O)N2CCN(c3ccccc3)CC2)ccc1Cl | . | 1.9 | -7.1 | . | 65.4* | . | 25.2
Cc1c(C(=O)OCCOc2ccc(Br)cc2)sc(=S)n1C | 14.0 | 2.9 | . | 1.7 | 69.0* | -9.0 | 62.8*
CN1C(=O)N(C)c2cccc3cccc1c23 | -18.6 | 0.1 | -3.2 | -7.6 | 0.8 | 1.5 | .
CCOC(=O)[C@H]1[C@H]2COc3ccc(Br)cc3[C@@H]2N2C(=O)c3c(C)cc(C)cc3NC(=O)[C@@]12C | 2.1 | -0.7 | -6.0 | 6.7 | 68.4* | . | 22.1
Cc1ccc(CCNC(=O)C2CCCN(S(=O)(=O)c3cnc[nH]3)C2)cc1 (stereo unspecified) | 48.6 | 8.3 | 1.3 | 0.9 | -5.4 | -13.1 | .
COc1ccc(C)cc1S(=O)(=O)Nc1cccc(-c2ccc(N3CCCCCC3)nn2)c1 | -7.0 | 2.3 | 1.4 | 0.2 | 31.3 | -3.4 | .
O=C(CC1(O)C(=O)N(CCc2ccccc2)c2ccccc21)c1ccccn1 (stereo unspecified) | -1.4 | 0.1 | . | -1.3 | -2.9 | 10.9 | .
COc1ccc(C(=O)/C(C#N)=N/Nc2ccc([N+](=O)[O-])cc2)cc1 | -7.5 | . | -1.1 | 0.8 | 58.7* | -0.2 | 19.3

Assay outcomes from PubChem.
